Converted amounts (≈) assume the structure as drawn.
Tests used:
[1] = system: Human alphaherpesvirus 3; experiment: Antiviral activity in TK+ varicella zoster virus (VZV) 07/1 strain in HEL cell culture; type: functional, organism-based; conditions: Human alphaherpesvirus 3, HEL
[2] = system: Moloney murine sarcoma virus; experiment: Compound was tested for anti-retroviral activity against moloney murine sarcoma virus (MSV) in murine C3H/3T3 embryo fibroblast cell culture; type: functional, organism-based
Summary of the method: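 C3H/3T3 fibroblasts were seeded at 5 × 10⁵ cells/mL. After 24 h they were infected with 80 focus-forming units of MSV for 90-120 min at 37 °C; the virus came from tumours induced by intramuscular inoculation of 3-day-old NMRI mice. The medium was then replaced with fresh medium containing various compound concentrations. Transformation was scored microscopically after 6 days.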

[3] = system: Human immunodeficiency virus 2; experiment: Inhibition of human immunodeficiency virus-2 (HIV-2) induced cytopathicity in CEM cells; type: functional, organism-based; conditions: Human immunodeficiency virus 2, CCRF-CEM
[4] = Antiviral activity against thymidine kinase deficient herpes simplex virus-1 HSV-1 TK- VMW-1837 strain in E6SM cell culture; type: functional, cell-based; conditions: Human alphaherpesvirus 1, E6SM
Summary of the method: (§1)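 Confluent cell monolayers in microtiter trays were inoculated with 100 CCID50 of virus. After 1 h adsorption the residual virus was removed. Cells were then incubated with serial compound concentrations (400, 200, 100, ... µg/mL). Cytopathicity was scored once it was complete in untreated infected controls. The value is the 50% inhibitory concentration, or the concentration reducing plaque formation by 50%, in µg/mL.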

[5] = system: Human alphaherpesvirus 3; experiment: Antiviral activity in TK+ varicella zoster virus (VZV) YS strain in HEL cell culture; type: functional, organism-based; conditions: Human alphaherpesvirus 3, HEL
[6] = system: Cytomegalovirus; experiment: Antiviral activity against cytomegalovirus (CMV) Davis strain in HEL cell culture; type: functional, organism-based; conditions: Human betaherpesvirus 5, HEL; summary of the method: as §1
[7] = Antiviral activity against herpes simplex virus-1 KOS in E6SM cell culture; type: functional, cell-based; conditions: Human alphaherpesvirus 1, E6SM; summary of the method: as §1
[8] = system: Human immunodeficiency virus 1; experiment: Inhibition of human immunodeficiency virus-1 (HIV-1) induced cytopathicity in human MT-4 cells; type: functional, organism-based; conditions: Human immunodeficiency virus 1, MT4
Summary of the method: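 MT-4 cells (~4 × 10⁵ cells/mL) were infected with HIV-1(IIIB) at 100 CCID50 per µL. Infected cells were seeded into wells containing compound dilutions and incubated 5 days at 37 °C. Viable cells were then counted by trypan blue exclusion in a blood cell counting chamber.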

[9] = system: Human betaherpesvirus 5; experiment: Antiviral activity against cytomegalovirus (CMV) AD169 strain in HEL cell culture; type: functional, organism-based; conditions: Human betaherpesvirus 5, HEL; summary of the method: as §1
[10] = system: Human immunodeficiency virus 1; experiment: Inhibition of human immunodeficiency virus-1 (HIV-1) induced cytopathicity in CEM cells; type: functional, organism-based; conditions: Human immunodeficiency virus 1, CCRF-CEM
Summary of the method: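 CEM cells (~3 × 10⁵ cells/mL) were infected with HIV-1(IIIB) at 100 CCID50 per µL. Infected cells were plated with compound dilutions and incubated 4 days at 37 °C. Giant cell formation was then examined microscopically.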

[11] = system: Human alphaherpesvirus 2; experiment: Antiviral activity in herpes simple virus-2 (HSV-2) Lyons strain in E6SM cell culture; type: functional, organism-based; conditions: Human alphaherpesvirus 2, E6SM; summary of the method: as §1
[12] = system: Human alphaherpesvirus 3; experiment: Antiviral activity in TK+ varicella zoster virus (VZV) OKA strain in HEL cell culture; type: functional, organism-based; conditions: Human alphaherpesvirus 3, HEL
[13] = system: Vaccinia virus; experiment: Antiviral activity against vaccinia virus (VV) in E6SM cell culture; type: functional, organism-based; conditions: Orthopoxvirus vaccinia
[14] = system: Human alphaherpesvirus 1; experiment: Antiviral activity against thymidine kinase deficient herpes simplex virus-1 HSV-1 TK- B2006 strain in E6SM cell culture; type: functional, organism-based; conditions: Human alphaherpesvirus 1, E6SM; summary of the method: as §1

SMILES	IC50 [1] [µg/mL]	IC50 [2] [µg/mL]	IC50 [3] [µg/mL]	IC50 [4] [µg/mL]	IC50 [5] [µg/mL]	IC50 [6] [µg/mL]	IC50 [7] [µg/mL]	IC50 [8] [µg/mL]	IC50 [9] [µg/mL]	IC50 [10] [µg/mL]	IC50 [11] [µg/mL]	IC50 [12] [µg/mL]	IC50 [13] [µg/mL]	IC50 [14] [µg/mL]
C[C@H](Cn1nnc2c(O)nc(N)nc21)OCP(=O)(O)O	20 (≈ 65.7 µM)	0.43 (≈ 1.41 µM)	2 (≈ 6.57 µM)	20 (≈ 65.7 µM)	28 (≈ 92 µM)	35 (≈ 115 µM)	20 (≈ 65.7 µM)	2.42 (≈ 7.96 µM)	50 (≈ 164 µM)	2 (≈ 6.57 µM)	20 (≈ 65.7 µM)	40 (≈ 131 µM)	> 100	> 100
Nc1nc(N)c2nnn(C[C@@H](CO)OCP(=O)(O)O)c2n1	6 (≈ 18.8 µM)	1 (≈ 3.13 µM)	> 100	40 (≈ 125 µM)	6 (≈ 18.8 µM)	100 (≈ 313 µM)	20 (≈ 62.7 µM)	> 100	100 (≈ 313 µM)	> 100	40 (≈ 125 µM)	9 (≈ 28.2 µM)	20 (≈ 62.7 µM)	20 (≈ 62.7 µM)
Nc1nc(N)c2nnn(C[C@@H](CF)OCP(=O)(O)O)c2n1	> 50	14.9 (≈ 46.4 µM)	50 (≈ 156 µM)	> 400	> 50	> 50	> 400		> 50	50 (≈ 156 µM)		> 50	> 400	> 400
Nc1ncnc2nn(C[C@H](O)CO)nc12		> 100	> 100				> 200		> 100	> 100		> 40		
Nc1nc(O)c2nn(CCOCP(=O)(O)O)nc2n1	> 40	> 40	> 100	> 300	40 (≈ 138 µM)	> 40	> 400	> 100	> 100	> 100	> 300	40 (≈ 138 µM)	150 (≈ 517 µM)	> 400
Nc1nc(N)c2nn(C[C@@H](CF)OCP(=O)(O)O)nc2n1	> 50	> 200	> 100	> 400	> 50	> 50	> 400		> 50	> 100		> 50	> 400	> 400
Nc1ncnc2nn(CCOCP(=O)(O)O)nc12	> 100	> 100		> 400	> 100	> 100	> 400	> 100	> 100		> 400	> 100	> 400	> 400
Nc1ncnc2c1nnn2C[C@H](O)CO	> 40	> 100	> 100		> 40		> 200		> 100	> 100		> 40		
C[C@H](Cn1nc2ncnc(N)c2n1)OCP(=O)(O)O	5 (≈ 17.3 µM)	2.9 (≈ 10.1 µM)	> 100	100 (≈ 347 µM)	5 (≈ 17.3 µM)	> 40	150 (≈ 520 µM)	> 100	> 40	> 100	100 (≈ 347 µM)	10 (≈ 34.7 µM)	> 400	150 (≈ 520 µM)
C[C@H](Cn1nc2nc(N)nc(N)c2n1)OCP(=O)(O)O	> 50	28.4 (≈ 93.7 µM)	> 100	> 200	> 50	> 50	> 100	> 100	> 50	> 100	> 200	> 50	> 100	200 (≈ 660 µM)
C[C@H](Cn1nc2nc(N)nc(O)c2n1)OCP(=O)(O)O		> 40	20 (≈ 65.7 µM)	> 400	> 20	> 50	> 100	20 (≈ 65.7 µM)	> 50	20 (≈ 65.7 µM)	> 400	> 20	> 400	> 400
Nc1nc(N)c2nnn(CCOCP(=O)(O)O)c2n1	> 40	0.75 (≈ 2.59 µM)		150 (≈ 519 µM)	> 40	> 40	70 (≈ 242 µM)	45.8 (≈ 158 µM)	> 40		150 (≈ 519 µM)	> 40	> 400	150 (≈ 519 µM)
